Data reported in the EternaBench riboswitch data.

Test system: MS2 coat protein
Assay: apparent Kd, MS2 coat protein; higher = weaker binding; RNA-MaP array; FMN 200 µM where present
Procedure, shortened: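 Stalled E. coli RNA polymerase produced the designs on Illumina sequencing-chip clusters. SNAP-549-labelled MS2 coat protein was added from 0.7 or 1.5 nM, doubling to 3 µM, without and then with constant ligand, in 100 mM Tris-HCl pH 7.5, 80 mM KCl, 4 mM MgCl2, BSA, DTT, yeast tRNA and Tween-20. The apparent Kd is the median of filtered per-cluster fits of green signal normalised to red-channel RNA signal and control-cluster median Fmax.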

[1] = ligand present: flavin mononucleotide, designed as: OFF switch for flavin mononucleotide
[2] = designed as: OFF switch for flavin mononucleotide, no ligand
[3] = designed as: ON switch for flavin mononucleotide, no ligand
[4] = ligand present: flavin mononucleotide, designed as: ON switch for flavin mononucleotide

Sequence | apparent Kd [1] [nM] | apparent Kd [2] [nM] | apparent Kd [3] [nM] | apparent Kd [4] [nM]
ACAUUUUAUGCAGGAUAUUGACAUAGGAUUAAACAAGAAGGGCAUUACAUGAGGAUCACCCAUGUUUUAUUGGUAUAUAAGUUC | 14 | – | – | –
ACAUUUUAUGCAGGAUAUUGACUUUGGAUUAAACAAGAAGGGCAUUACAUGAGGAUCACCCAUGUUUUAUUGGUAUAUAAGUUC | 17.1 | 13.9 | – | –
ACCAAUGCAGGAUAUACAUGAGGAUCACCCAUGUAUAACCUACAUAGGUGAUCAUCAUGUAGAAGGGCAUUGGA | 15.1 | 14.6 | – | –
ACCACGAUAGCGAUAUGAUCGAGAGAUCAUGUCGCUAUUUUUAGAAGGACAUGAGGAUCACCCAUGUAGGAUAUGGGACGUGGA | – | – | 24.7 | 10.3
ACCAGGCGAGGAUAUACUUAGAUUUUUUCGUUUAGUCUCGAACAUGAGGAUCACCCAUGUAGAAGGUGCUUCAC | 42.7 | 49.9 | – | –
ACCAUUUACUAAUCCUCUAUACAUGAGGAUCACCCAUGUUAAGAGGAUAUCAUCGUUCGCCGCGUUGAGAAGGCUUAGCAUUCG | 23.1 | 14.8 | – | –
ACCAUUUACUAAUCGUCUAUACAUGAGGAUCACCCAUGUUAUGAGGAUAUCGUCGUGAAACACGACGAGAAGGCAUAGCAUUCG | 132 | 32.2 | – | –
ACCCAGUUUUGCACUACAUGAGGAUCACCCAUGUGAGCGAGCAGAAGGACGAUGGGUGGAAAAUCGUAGGAUAUGCACUGGGUA | – | – | 47.2 | 12.6
ACCGUAUGAACAUGAGGAUCACCCAUGUAUCCGAAAGGGAAUGAGGAUAUCGAUAGCAAAGCUAUCGAGAAGGCAUGGGACGGU | – | – | 460 | 434
ACCGUAUGAACAUGAGGAUCACCCAUGUAUUCGAAAAGGAAUGAGGAUAUCGAUAGCAAAGCUAUCGAGAAGGCAUGGGACGGU | – | – | 255 | 60.4
ACCGUGUCAGGAUAUCCUGCUGUGCGGACUCUGUCUUCACGGGAGAAGGGACAUGAGGAUCACCCAUGUUUGAG | 25.4 | 20.2 | – | –
ACCUCACAUGAGGAUCACCCAUGUUAGGAUAUCUCGGUGCCCUGCAGGCAGUGGCACCAGAGAAGGAACGUGCA | 24.2 | 19.2 | – | –
ACCUCGUCAGGAUAUCCUAUUAAUUGUUUCAUAUUUACGAUGGAGAAGGGACAUGAGGAUCACCCAUGUUGGUC | 58 | 35.5 | – | –
ACCUGACAUGAGGAUCACCCAUGUCAGGAUAUGUACAUCAGGAAAAAAAAACUGAUGUACAGAAGGGACUUGGG | 18.1 | 22.4 | – | –
ACCUUACUGGUCAGGAUAUACAGUCUUUGGUGUGUGUAGAAGGGACAUGAGGAUCACCCAUGUAGGUUGCAGCA | 62.7 | 70 | – | –
ACGAGUACAGGAUAUACAUGAGGAUCACCCAUGUGAGAAUUAAGUGGCGUACCACAAAGUAGAAGGGUACUCGA | 236 | 40.3 | – | –
ACGCCCUGAGGAUAUCUUAUCCCGCACAUGAGGAUCACCCAUGUUCUCCUCCGGGCUCCGAGAGAAGGCAGGCCCA | 41.2 | 30.7 | – | –
ACGCCCUGAGGAUAUCUUAUCCCGUACAUGAGGAUCACCCAUGUUCUCCUCCGGGCUCCGAGAGAAGGCAGGCCCA | 37 | 26.7 | – | –
ACGCUUUGGGAGAAGGUACGUUAAUUUUUUUCCACAUGAGGAUCACCCAUGUAAGGAUAUCCCGGCGUUAAAUAGGCUACAGCA | 8.14 | 7.2 | – | –
ACGGAACAUGAGGAUCACCCAUGUAUCUGAGAUAAGCUCUCGCAGGAUAUUCAGAGAAGCCUAUCGGAGAAGGGUGACAGCAAA | – | – | 25.3 | 15.5
ACGGAACAUGAGGAUCACCCAUGUAUCUGAGAUAAGCUCUCGCAGGAUAUUGAGAGAAGCCUAUUCGAGAAGGGUGACAGCAAA | – | – | 90.1 | 30.1
ACGUGUUAUACAGGAUAUGUAUAGGAAUAAUCAUACAGUUAUUAAUUAAUGACAGAAGGGUAAACAUGAGGAUCACCCAUGUCA | 390 | 546 | – | –
ACUAAUUAGUGAGGAUAUACAUAAUUUAUAACUGUAGAAGGCACAAACCUCAAGACAUGAGGAUCACCCAUGUGGUAUAUAGAU | 388 | 169 | – | –
ACUAGAAGCGUGAGAUAUCACAUGAGGAUCACCCAUGUGACGCAGGAUAUAACAAUAUCAGAAGGUUAGAAGGGUGAGCACGCC | – | – | 101 | 52.9
ACUAGAUGAGGAUAUGCACAUUUUAGUGUUCCUCUAGAUUAACAUGAGGAUCACCCAUGUAGAAGGCGUCAUUU | 91.5 | 77 | – | –
ACUAGAUGAGGAUAUGCAUAUUUUCGUGUUCUUCUAGAUUAACAUGAGGAUCACCCAUGUAGAAGGCGUCUGGC | 33.8 | 18.6 | – | –
ACUAGAUGCGUGAAAUAACACAUGAGGAUCACCCAUGUGACGCAGGAUAUAACCAGAUCAGAAAGUUAGAAGGGUGAGCACGCA | – | – | 60.8 | 31.8
ACUAUACGAGGAUAUACUGUCGGGCCUCGGACAUAAAUACGACAUGAGGAUCACCCAUGUAGAAGGCGUUUACU | 54 | 31.2 | – | –

Sequence | apparent Kd [1] [nM] | apparent Kd [2] [nM] | apparent Kd [3] [nM] | apparent Kd [4] [nM]
ACUGACAUGAGGAUCACCCAUGUCUUGAAUAGGUCAAAUUCACAGGAUAUGCGCUAGGACAGGGUGCAGAAGGGUGAUGCAAUG | – | – | 45.4 | 12.1
ACUGCAUAGUCAGGAUAUGCAAAAGCAGAUGCAAAGCAUCUGAACAACACAUGAGGAUCACCCAUGUAGAAGGGACUGUGCAGU | 22.4 | 23.3 | – | –
ACUGCCCGAGAGAAGGGAACAUGAGGAUCACCCAUGUUACCUCACCUGGUGACGGAACUCCAAGUUCAGGAUAUCUCGAACGGU | 6.51 | 5.23 | – | –
ACUUCACAUGAGGAUCACCCAUGUGAGGAUAUCGUCGAGGAUGUAAUGCCAUCCGUGGCGAGAAGGCGCAUGGU | 77.7 | 29.9 | – | –
ACUUUAGUAUCACAUGUAUUACAUGAGGAUCACCCAUGUUACUAGGAUAUGUAUUAGAAUUUACAACAGAAGGAGUUAAUUUGU | 7.59 | 7.92 | – | –
AGAAACUACGAGAAGGACAUAUGACCAAGAACAAACAUGAGGAUCACCCAUGUAGGAUAUCGUAGUUUCAGGAUCGUGAGAUCA | 12.9 | 6.29 | – | –
AGAAACUACGAGAAGGACAUGUGGUCAAAACGAAACAUGAGGAUCACCCAUGUAGGAUAUCGUAGUUUCAGGAUCGUGAGAUCA | 429 | 265 | – | –
AGAAACUACGAGAAGGACAUGUGGUCCUUCAGUUACAUGAGGAUCACCCAUGUAGGAUAUCGUAGUUUCAGGAUCGUGAGAUCA | 12.3 | 40.8 | – | –
AGAGAUGACGAAGGAUAUGGAUACAUGAGGAUCACCCAUGUUUAUAUAGUGAAAUUGAUUGAAUUCCAGAAGGUCGAAUAAAAG | 36.9 | 46.7 | – | –
AGAGCCUCGUGAGGAUAUACAUGAGGAUCACCCAUGUAAAUGAAAGAUAACGAGGAAACUCGAAUGUAGAAGGCACGAGGCUCA | 182 | 24.4 | – | –
AGAGCCUCGUGAGGAUAUACAUGAGGAUCACCCAUGUAAAUGAAUGAACGGUGGAAACACCGAAUGUAGAAGGCACGAGGCUCA | 223 | 37.9 | – | –
AGAGUGUCAGGAUAUCCUGCUGUGCGGAAUCUGUAUUCACGGGAGAAGGGACAUGAGGAUCACCCAUGUUUGAG | 28.1 | 18.9 | – | –
AGAUAACACCAGAAGGACAUGAGGAUCACCCAUGUAGGAUAUGGGCAUCACUCGAGAAAGAAAAGACCAAGUGGACACGCGGUC | – | – | 117 | 10.7
AGAUCACAUGAGGAUCACCCAUGUGAGGAUAUGAUACUAUGUACUUCGGUACAUAGUAUCAGAAGGCAUGUGAA | 41.1 | 43.5 | – | –
AGAUGACGAUGUCAUCUUCGUCGGACAUGAGGAUCACCCAUGUAGGAUAUGCUACUCAAAGAGUAGCAGAAGGACAUGUGUCUU | 92.1 | 24.6 | – | –
AGCAAGCGAGGAUAUGCUCGGGUUGCUUGUCGAGAGGAUACACAUGAGGAUCACCCAUGUAGAAGGUGUAUAAA | 28.4 | 37.7 | – | –
AGCACGAAAGUGCAACGAUGUACGAGAAGGACAUGAGGAUCACCCAUGUAUGCAGUAACUGCUAUGUAGGAUAUCGUACAUCGA | 9.94 | 7.57 | – | –
AGCACGAAAGUGCAACGAUGUACGAGAAGGACAUGAGGAUCACCCAUGUCGCUGUAACAGCACAUGUAGGAUAUCGUACAUCGA | 15.2 | 12.9 | – | –
AGCAUGUAAGGAUAUGCAAGUGGUAUGGAUCGUACCAGAAAGCAGAAGGUACAUGAGGAUCACCCAUGUGCUCC | 67.5 | 29.2 | – | –
AGCAUGUGAGGAUAUGCGGACUCCAGUAAAUCUGAAGUCCAGUAGAAGGCACAUGAGGAUCACCCAUGUGAUAA | 112 | 92.9 | – | –
AGCAUGUGAGGAUAUGUGACCCUCGUCCUAAGGACAAGGGAAUAGAAGGCACAUGAGGAUCACCCAUGUGAUGA | 168 | 54.6 | – | –
AGCAUGUUUACAUGAGGAUCACCCAUGUUUUUUAAGGAUAUCAGAAGGUACAUUUUGAGUUAGAGUAAGGAUAUGAUAUAUGCG | – | – | 11.9 | 8.82
AGCAUGUUUACAUGAGGAUCACCCAUGUUUUUUUAGGAUAUCAGAAGGUACAAUUUGUGUUAGAGUAAGGAUAUGAUAUAUGCG | – | – | 12.6 | 8.88
AGCCCUGACGUCAGGAUAUCCGGCCAAUAGGCCAAGGAGAAGGGACAUGAGGAUCACCCAUGUGCUUGGGUCCG | 37 | 23.7 | – | –
AGCCGUGUACAGAAGGGCGACAUGAGGAUCACCCAUGUCUCCUUGUUGGUCGUAGGAUAUGUACCGUGGCUCUCUACUGUGGGA | 7.28 | 5.96 | – | –
AGCGAACAGGCUAACAUGAGGAUCACCCAUGUGGACUCAUGGUAGGAUAUCGGGAAGGAGGAAACCGAGAAGGGCCGGUGAGCG | – | – | 150 | 70.8
AGCGGAGACAUGAGGAUCACCCAUGUCAGUGCCGGCGAUACCAGAAGGCCCGGCGGGCCUCGGCGGGAGGAUAUGGGUUCAACA | – | – | 51.8 | 14.9
